APOBEC3G inh: APOBEC3G DNA deaminase inhibitors, primary screen, biochemical, fluorescence, single-stranded DNA substrate, uHTS; DNA dC->dU-editing enzyme APOBEC-3G (Homo sapiens), Q9HC16; recombinant A3G, ssDNA deamination FAM/TAMRA fluorescence; inhibition, % at 20 µM; hit rate 0.28% among 330,000;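 active = inhibition of at least 40% at 20 µM, with no more than 30% in the related APOBEC3A deaminase screen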
CAL PDZ FP-1: CAL PDZ peptide-binding inhibitors, primary screen, biochemical, fluorescence polarization, Cer-tagged CAL PDZ, HTS | Golgi-associated PDZ and coiled-coil motif-containing protein (Homo sapiens), Q9HD26 | purified CAL PDZ, TMR-peptide fluorescence polarization, 1 h | inhibition, % at 20 µM | hit rate 0.02% among 330,000 | AID 504414, 2011;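 active = highest replicate inhibition of at least 40%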
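Material – purified CerCALP PDZ construct · Detection – FP readout, S and P plane fluorescence · Measure – percent inhibition from loss of millipolarization · Controls – unlabelled peptide for full inhibition, DMSO wells as neutral · Probe or stimulus – TMR-labelled reporter peptide T*-PRC34 bound in PDZ groove · Times – 1 h at RT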
APOBEC3A inh: APOBEC3A ssDNA deaminase inhibitors, primary screen, selectivity assay for APOBEC3G inhibitor project, biochemical, FAM/TAMRA oligo cleavage fluorescence. hit rate 0.41% among 330,000. recombinant A3A, FAM/TAMRA ssDNA deamination fluorescence. DNA dC->dU-editing enzyme APOBEC-3A (Homo sapiens), P31941. inhibition, % at 20 µM. AID 493011, 2011;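 active = at least 40% inhibition at 20 µM here, with at most 30% in a related deaminase screen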
LANA DNA inh: inhibitors of KSHV C-LANA binding to DNA, primary screen, biochemical, fluorescence polarization, FAM-LBS DNA, MBP-C-LANA, single point; inhibition, % at 9 µM; hit rate 0.078% among 340,000;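 active = highest replicate inhibition at or above 60% at 9 µM, even if other replicates fall short; inactive = all replicates below 60% inhibition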
CAL PDZ FP-2: untagged CAL PDZ binding inhibitors, primary screen, biochemical, fluorescence polarization, HTS; inhibition, % at 24.9 µM; hit rate 0.92% among 300,000; Golgi-associated PDZ and coiled-coil motif-containing protein (Homo sapiens), Q9HD26; AID 602252, 2012; purified CAL PDZ, TMR-peptide fluorescence polarization, 1 h;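 active = mean inhibition of at least 30% with at least half of replicates also reaching 30%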
Keap1 Nrf2 FP: Keap1-Nrf2 protein-protein interaction inhibitors, primary screen, biochemical, fluorescence polarization, single point. Keap1 Kelch-Nrf2 peptide fluorescence polarization, 1536-well. inhibition, % at 9.4 µM. hit rate 0.15% among 340,000. AID 504523, 2011; in the data active = inhibition above about 12%;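 note: human Keap1 Kelch domain with fluorescein labeled Nrf2 9mer peptide probe; higher means more block of Keap1 binding to Nrf2 peptide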
Target sequence (Q14145 whole entry, looked up, the tested form may be a part): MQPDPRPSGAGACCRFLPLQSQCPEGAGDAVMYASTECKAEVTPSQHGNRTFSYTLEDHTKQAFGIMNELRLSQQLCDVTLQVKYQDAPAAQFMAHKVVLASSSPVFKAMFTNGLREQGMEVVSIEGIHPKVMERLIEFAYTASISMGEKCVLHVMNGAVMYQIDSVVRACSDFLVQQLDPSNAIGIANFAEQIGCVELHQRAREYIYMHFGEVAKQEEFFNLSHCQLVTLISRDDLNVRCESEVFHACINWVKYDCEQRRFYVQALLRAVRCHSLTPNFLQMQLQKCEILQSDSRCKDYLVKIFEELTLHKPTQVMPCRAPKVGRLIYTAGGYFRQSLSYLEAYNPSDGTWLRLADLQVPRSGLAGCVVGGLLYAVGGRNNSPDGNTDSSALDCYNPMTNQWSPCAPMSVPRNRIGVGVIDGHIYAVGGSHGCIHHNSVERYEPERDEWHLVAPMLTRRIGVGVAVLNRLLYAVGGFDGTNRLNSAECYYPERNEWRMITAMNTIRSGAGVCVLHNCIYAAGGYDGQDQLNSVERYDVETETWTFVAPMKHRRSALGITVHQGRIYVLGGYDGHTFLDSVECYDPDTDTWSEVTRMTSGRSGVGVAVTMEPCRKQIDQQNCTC
APOBEC3G confirm: APOBEC3G deaminase inhibitor retest, confirmation, biochemical, fluorescence, single-stranded DNA substrate, single concentration | inhibition, % at 20 µM | shares compounds with APOBEC3G inh | recombinant A3G ssDNA deaminase, UDG/FAM-TAMRA fluorescence | hit rate 72% among 890 | AID 493152, 2011;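 active = inhibition reaching a set limit in any replicate at 20 µM, the limit being 80% of the first screen's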
UDG A3G counter: E. coli UDG inhibitors, confirmation, counter-screen for APOBEC3G inhibitor project, biochemical, single concentration, fluorescence, FAM/TAMRA oligo. UDG counterscreen. AID 504715, 2011. inhibition, % at 20 µM. 710 tested, under 10 active. shares compounds with APOBEC3G inh;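 active = compounds giving 40% or more inhibition at 20 µM in any one of the three replicates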;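 note: inhibitors lower the FAM signal released by uracil excision and alkaline cleavage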
Large screens that a line does not name were inactive (follow-up assays come after a bar, where shown). An excerpt weighted towards active compounds, which were near 1.7% of everything screened.

Cc1ccc(/C(N)=N/OC(=O)c2cccs2)cc1	none
COC(=O)c1ccc(NC(=O)CSc2ccccc2)cc1	none
CCOCC(=O)Nc1nnc(COc2ccc(Cl)cc2)s1	APOBEC3G inh 41.1 | APOBEC3G confirm 20.4 | UDG A3G counter inactive
COc1cccc(Nc2n[nH]c(=S)s2)c1	APOBEC3G inh 58.3 | APOBEC3G confirm 62.6 | UDG A3G counter inactive
S=c1[nH]nc(Cc2cccs2)n1-c1ccccc1	APOBEC3G inh 56.5 | APOBEC3G confirm 58.9 | UDG A3G counter inactive
Cc1c(NC(=O)CSc2ccccc2F)c(=O)n(-c2ccccc2)n1C	none
CCOC(=O)CSc1nc2c(sc(=S)n2-c2ccccc2)c(=O)n1-c1ccc(OC)cc1OC	APOBEC3G inh 40.8 | APOBEC3G confirm 28.5 | UDG A3G counter inactive
CCOc1ccc(-n2c(SCC(=O)N3CCC(C(=O)O)CC3)nc3ccccc3c2=O)cc1	none (no result: CAL PDZ FP-2)
COCCNc1nc2c(c(=O)n(C)c(=O)n2C)n1Cc1cccc(C)c1	none
Oc1cc2c(cc1O)C1c3ccc(O)c(O)c3OCC1(O)C2 (centres undefined)	APOBEC3G inh 61.3 | APOBEC3G confirm 69.4
CCOc1ccc(NC(=O)CN(C)CC(=O)Nc2cc(Cl)ccc2C#N)cc1OCC	APOBEC3G inh 90.6 | APOBEC3G confirm inactive
Cc1ccccc1NC(=O)Cn1nnc2ccccc21	APOBEC3G inh 50.2 | APOBEC3G confirm inactive | UDG A3G counter inactive
Cc1ccc(S(=O)(=O)NCCCNS(C)(=O)=O)cc1	none
CCCCn1c(=O)c2ccccc2n2c(=S)[nH]nc12	APOBEC3G inh 40.4 (no result: CAL PDZ FP-2) | APOBEC3G confirm 70.6 | UDG A3G counter inactive
S=c1[nH]nc(Cc2n[nH]c(=S)n2-c2ccccc2)n1-c1ccccc1	none
CC1(C)Cc2cccc(C(=O)Nc3ccc(F)cc3F)c2O1	none
O=C1C(Cl)=C(NC(=O)c2ccccc2)C(=O)C(Cl)=C1NC(=O)c1ccccc1	APOBEC3G inh 85.6 | APOBEC3G confirm 91.4
CCCCCn1c(=O)c2ccccc2n2c(=S)[nH]nc12	APOBEC3G inh 43.2 | APOBEC3G confirm 76.4 | UDG A3G counter inactive
COc1ccc(Cl)cc1NC(=O)NC1CCCCC1	APOBEC3G inh 46.1 | APOBEC3G confirm 27.3 | UDG A3G counter inactive
CC(=O)N1CCCc2ccc(NS(=O)(=O)c3ccccc3)cc21	none (no result: CAL PDZ FP-2)
Cc1ccc(S(=O)(=O)C(C#N)c2nc3ccccc3nc2N2CCCC2)cc1 (centres undefined)	APOBEC3G inh 45.1 | APOBEC3G confirm inactive | UDG A3G counter inactive
Cc1cccc([N+](=O)[O-])c1NC(=O)COC(=O)c1nc2nccc(C)n2n1	none
CCCCC(=O)Nc1nc2c(s1)COc1ccccc1-2	none (no result: CAL PDZ FP-2)
O=C(CCCN1C(=O)/C(=C/c2ccccc2)SC1=S)Nc1ccccc1O	none
CC(=O)c1ccc(NC(=O)CSc2nnc(C3CC3)n2C2CC2)cc1	none
CC[n+]1c(C)sc2sc3ccccc3c21	APOBEC3G inh 55.0 (no result: CAL PDZ FP-1, LANA DNA inh, CAL PDZ FP-2, Keap1 Nrf2 FP) | APOBEC3G confirm 67.3
Cc1cc(C)nc(N/N=C2/CCCC/C2=C\c2ccccc2)n1	none (no result: CAL PDZ FP-1)
COc1ccc(CC(=S)N2CCOCC2)cc1	APOBEC3G inh 44.7 | APOBEC3G confirm 41.5 | UDG A3G counter inactive
Cc1ccc(S(=O)(=O)NNC(=O)Cc2cccn2C)cc1	none (no result: CAL PDZ FP-2)
N/C(=N\c1nc2ccccc2o1)NC(=O)c1ccccc1	APOBEC3G inh 61.2 | APOBEC3G confirm inactive | UDG A3G counter inactive
Fc1cccc(Cc2noc(CN3CCCCC3c3ccccn3)n2)c1 (centres undefined)	none
Cc1ccc(-c2cc(C(=O)Nc3cccnc3)c3ccccc3n2)o1	APOBEC3G inh 49.6 | APOBEC3G confirm 36.3 | UDG A3G counter inactive
COc1cc2c(cc1OC)C(COc1ccc([N+](=O)[O-])cc1)N(C(C)=O)CC2 (centres undefined)	none
COc1ccccc1NS(=O)(=O)c1ccc(O)cc1	APOBEC3G inh 81.2 | APOBEC3G confirm inactive
CC(C)(C)n1nc2c(c1NC(=O)c1cc3ccccc3o1)CS(=O)(=O)C2	none
Cc1cccc(N2CCN(C(=S)c3ccc([N+](=O)[O-])cc3)CC2)c1	APOBEC3G inh 55.5 | APOBEC3G confirm 43.6 | UDG A3G counter inactive
CCSc1ccc([C@@H]2[C@@H]3C(=O)N(CC)C(=O)[C@@H]3[C@]3(C(=O)OC)CCCN23)cc1	none
COCCCNC(=S)NCCc1ccc(F)cc1	none (no result: CAL PDZ FP-2)
O=C(COC(=O)CC1CC2CCC1C2)NCc1ccccc1 (centres undefined)	none (no result: CAL PDZ FP-2)
S=c1nc(-c2ccco2)[nH][nH]1	APOBEC3G inh 80.6 | APOBEC3G confirm 93.8 | UDG A3G counter inactive
COC(=O)c1c(NC(=S)NN2CCN(C)CC2)sc2c1CCC(C)C2 (centres undefined)	none (no result: CAL PDZ FP-2)
CC(=O)c1ccc(NC(=O)C[n+]2ccc(N(C)C)cc2)cc1	none
COCCCNC(=S)NNC(=S)Nc1ccccc1	APOBEC3G inh 42.3 | APOBEC3G confirm 71.6 | UDG A3G counter inactive
CCOc1cc2c(cc1OCC)CN(CC(=O)Nc1ccccc1C(=O)NC1CC1)CC2	none
O=C(CN1CCN(c2ccc(O)cc2)CC1)Nc1ccc2c(c1)OCCO2	APOBEC3G inh 61.7 | APOBEC3G confirm inactive
S=c1nc(C2CCCCC2)[nH][nH]1	APOBEC3G inh 43.4 | APOBEC3G confirm 86.6 | UDG A3G counter inactive
CCN(CC)C(=O)CSc1nc2c(sc(=S)n2-c2ccccc2)c(=O)n1-c1ccc(OC)cc1OC	APOBEC3G inh 52.6 (no result: CAL PDZ FP-2) | APOBEC3G confirm 56.4 | UDG A3G counter inactive
CCC1(c2ccc(F)cc2)NC(=O)N(CC(=O)N2CCN(C(=O)c3cccs3)CC2)C1=O (centres undefined)	none
Cc1onc(-c2ccccc2)c1C(=O)Nc1nnc(COc2ccc(Cl)cc2)s1	APOBEC3G inh 57.6 | APOBEC3G confirm 38.4 | UDG A3G counter inactive
O=C(NCCCC1CCCC1)C1CCC(=O)N(Cc2cccc(C(F)(F)F)c2)C1 (centres undefined)	none

Compound activity (PubChem BioAssay)
